Test results taken from publication PMC8906099 (Current Research in Parasitology & Vector-borne Diseases, 2021).
≈ marks a conversion by molar mass, not a printed value. Read-outs that look alike come from different tables or passages of the source.

Key:
[1] = tested on: intracellular amastigotes of T. cruzi CA-I/72 strain; experiment: Time-course study against intracellular amastigotes; assay type: cell-based; conditions: Trypanosoma cruzi
How it was run: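 CA-I/72 trypomastigotes were incubated with C2C12 cells for 48 h to form intracellular amastigotes. Test compound was then added (0.19–100 μM, 2-fold, 0.1% DMSO), with benznidazole and DMSO controls. Incubation ran 8, 12, 24 or 48 h at 37 °C, 5% CO2. Growth inhibition was read by DAPI high-content imaging. IC50 came from sigmoid fits of the normalised infection ratio. Time trend was tested by linear regression and ANOVA.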

[2] = Cytotoxicity in infected C2C12 cells after 72 h; assay type: cell-based, murine; conditions: mouse
How it was run: (§1)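 C2C12 cells were infected with trypomastigotes (1:15) together with test compound (0.19–100 μM, 0.1% DMSO) for 72 h at 37 °C, 5% CO2. Host nuclei were counted by DAPI high-content imaging. Viability was the cell count relative to the DMSO-control mean. CC50 came from sigmoid fits. SI = CC50/IC50 against intracellular amastigotes of the same strain at 72 h.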

infected C2C12 cells = experiment: Cytotoxicity in infected C2C12 cells after 72 h; assay type: cell-based, murine; conditions: 72 h
How it was run: as §1

female BALB/c mice = experiment: Acute oral toxicity test in mice; assay type: in vivo; conditions: for DA/TA (dead animals/total animals) / Mortality / Signs of toxicity: 14 days
How it was run: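 Six-week-old female BALB/c mice (25–30 g), five per group. Single oral dose of 300 or 1,000 mg/kg test compound in Tween 80/ethanol/water (7:3:90), with a vehicle group. Clinical signs (ataxia, tremor, salivation, ptosis, seizures and others) watched continuously for 1 h, periodically over 24 h, then daily to day 14. Mortality recorded.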

[3] = tested on: amastigotes of T. cruzi Brazil strain; experiment: Trypanocidal activity against intracellular amastigotes in C2C12 cells; assay type: cell-based; conditions: Trypanosoma cruzi, C2C12, 72 h, read-out: IC50 ± SD, amastigotes
How it was run: (§2)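 Trypomastigotes from C2C12 co-culture (DMEM, 10% FBS, 25 mM HEPES, pH 7.2) were seeded with C2C12 cells at a 1:15 infection rate. Test compound (0.19–100 μM, 2-fold, 0.1% DMSO) was added at the start. After 72 h at 37 °C, 5% CO2, cells were stained with DAPI 2 h and imaged confocally. Amastigote and host nuclei were told apart by size. IC50 came from sigmoid fits of the infection ratio normalised to controls. Mean ± SD, three experiments in triplicate.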

[4] = tested on: amastigotes of T. cruzi Sylvio X10/7 strain; experiment: as above; assay type: cell-based, Trypanosoma cruzi; conditions: Trypanosoma cruzi, C2C12, 72 h, read-out: IC50 ± SD, amastigotes, Sylvio X10/7 strain, 72 h incubation
How it was run: as §2

non-infected C2C12 cells = experiment: Cytotoxicity in non-infected cells; assay type: cell-based, murine; conditions: non-infected C2C12 CC50 / IC50 amastigotes CA-I/72 strain, 72 h
How it was run: (§3)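 Non-infected C2C12 cells (5 × 10^4 per well) were plated for 24 h. Test compound (0.19–100 μM, 2-fold, 0.1% DMSO) was then added for 72 h at 37 °C. Controls were untreated, DMSO 0.4% and Triton 15%. After a PBS wash, MTT (2 mg/ml) was added for 4 h, and absorbance was read at 450 nm (reference 620 nm). CC50 came from sigmoid fits. SI = CC50/IC50 against CA-I/72 amastigotes at 72 h.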

[5] = Cytotoxicity in non-infected cells; assay type: cell-based, murine; conditions: mouse, non-infected C2C12 cells
How it was run: as §3

[6] = Cytotoxicity in non-infected cells; assay type: cell-based, monkey; conditions: monkey, non-infected LLC-MK2 cells
How it was run: (§4)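 LLC-MK2 monkey kidney cells, grown in RPMI with 10% FBS at 37 °C and 5% CO2, were plated and after 24 h exposed to test compound (0.19–100 μM, 2-fold dilutions, 0.1% DMSO) for 72 h at 37 °C. Controls were untreated cells, 0.4% DMSO and 15% Triton. After a PBS wash, MTT (2 mg/ml) was added for 4 h, and absorbance read at 450/620 nm. SI is CC50 divided by the 72 h CA-I/72 intracellular amastigote IC50.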

[7] = tested on: non-infected LLC-MK2 cells; experiment: Cytotoxicity in non-infected cells; assay type: cell-based, monkey; conditions: non-infected LLC-MK2 CC50 / IC50 amastigotes CA-I/72 strain, 72 h
How it was run: as §4

P. falciparum = conditions: ref Aher et al., 2011, cited from earlier work
[8] = Time-course cytotoxicity in infected C2C12 cells; assay type: cell-based, murine; conditions: mouse
How it was run: (§5)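 This uses the CA-I/72 time-course infection format: a 48 h pre-infection of C2C12 cells, then test compound at 0.19–100 μM for 8, 12, 24 or 48 h, with DAPI imaging. Host viability was the total host cell count divided by the mean count of 0.1% DMSO controls. CC50 came from sigmoid fits. SI = CC50/IC50 against amastigotes at the matching time.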

[9] = tested on: C2C12 cells infected with intracellular amastigotes of T. cruzi (CA-I/72 strain); experiment: Time-course cytotoxicity in infected C2C12 cells; assay type: cell-based, murine; conditions: infected C2C12 vs amastigotes CA-I/72, time-course
How it was run: as §5

[10] = tested on: amastigotes of T. cruzi Sylvio X10/4 strain; experiment: Trypanocidal activity against intracellular amastigotes in C2C12 cells; assay type: cell-based; conditions: Trypanosoma cruzi, C2C12, 72 h, read-out: IC50 ± SD, amastigotes
How it was run: as §2

[11] = tested on: trypomastigotes of T. cruzi (Sylvio X10/4 strain); experiment: Trypanocidal activity against trypomastigotes; assay type: cell-based; conditions: Trypanosoma cruzi, 72 h, read-out: IC50 ± SD, trypomastigotes
How it was run: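 Sylvio X10/4 trypomastigotes were taken from amastigote culture supernatant and seeded at 1 × 10^6 per well. Test compound was added at 0.19–100 μM (0.1% DMSO), with benznidazole (0.019–10 μM) and DMSO controls. Incubation was 72 h at 37 °C, 5% CO2. Viability was read with resazurin (40 μM in PBS), fluorescence 530/630 nm. IC50 came from sigmoid dose–response fits.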

[12] = tested on: amastigotes of T. cruzi CA-I/72 strain; experiment: Trypanocidal activity against intracellular amastigotes in C2C12 cells; assay type: cell-based; conditions: Trypanosoma cruzi, C2C12, 72 h, read-out: IC50 ± SD, amastigotes
How it was run: as §2

Trichomonas vaginalis = conditions: ref Carapina da Silva et al., 2019, cited from earlier work
[13] = tested on: several Streptococcus species; conditions: ref Vieira et al., 2018; cited from earlier work
[14] = C2C12 cells infected with T. cruzi Brazil strain
[15] = C2C12 cells infected with T. cruzi CA-I/72 strain
[16] = C2C12 cells infected with T. cruzi Sylvio X10/4 strain
[17] = C2C12 cells infected with T. cruzi Sylvio X10/7 strain
[18] = infected C2C12, Sylvio X10/4 strain
[19] = infected C2C12, Sylvio X10/7 strain

Row | Compound | IC50 ([1]; 8 h, read-out: IC50 ± SD) [µM] | IC50 ([1]; 12 h, read-out: IC50 ± SD) [µM] | IC50 ([1]; 24 h, read-out: IC50 ± SD) [µM] | IC50 ([1]; 48 h, read-out: IC50 ± SD) [µM] | CC50 at 72 h [2, 14] [µM] | CC50 at 72 h [2, 15] [µM] | CC50 at 72 h [2, 16] [µM] | CC50 at 72 h [2, 17] [µM] | SI (CC50/IC50) (infected C2C12 cells; infected C2C12, Brazil strain) | SI (CC50/IC50) (infected C2C12 cells; infected C2C12, CA-I/72 strain) | SI (CC50/IC50) (infected C2C12 cells; [18]) | SI (CC50/IC50) (infected C2C12 cells; [19]) | IC50 [3] [µM] | IC50 [4] [µM] | SI (CC50/IC50) (non-infected C2C12 cells) | CC50 at 72 h [5] [µM] | CC50 at 72 h [6] [µM] | SI (CC50/IC50) [7] | CC50 at 8 h [8] [µM] | CC50 at 12 h [8] [µM] | also measured
1 | COc1ccc(/C=C/C(=O)/C=C/c2ccc(OC)c(OC)c2)cc1OC [DBA 3, (1E,4E)-1,5-bis-(3,4-dimethoxyphenyl)penta-1,4-dien-3-one] | > 100 | 63.3 ± 3.87 | 62.1 ± 1.52 | 3.72 ± 0.56 | 1.73 ± 0.05 | 1.62 ± 0.22 | 1.25 ± 0.02 | 1.15 ± 0.29 | 0.43 | 1.07 | 0.13 | 0.23 | 3.91 ± 0.25 | 4.87 ± 0.05 | > 10 | 20.8 ± 0.67 | 11.5 ± 0.34 | 7.62 | 29.8 ± 1.32 | 2.79 ± 0.3 | Acute toxicity (general signs of toxicity or mortality) (female BALB/c mice; oral doses 300 and 1,000 mg/kg, 14-day period): no toxic effects; DA/TA (dead animals/total animals) (female BALB/c mice; single oral dose 300 mg/kg): 0/5; Mortality (female BALB/c mice; single oral dose 300 mg/kg): 0%; Signs of toxicity (female BALB/c mice; single oral dose 300 mg/kg): None; DA/TA (dead animals/total animals) (female BALB/c mice; single oral dose 1,000 mg/kg): 0/5; Mortality (female BALB/c mice; single oral dose 1,000 mg/kg): 0%; Signs of toxicity (female BALB/c mice; single oral dose 1,000 mg/kg): None; SI (CC50/IC50) (non-infected C2C12 cells; listed as 3): 13.78; IC50 (P. falciparum; chloroquine-resistant strain): 1.69 µM; IC50 (P. falciparum; chloroquine-sensitive strain): 1.97 µM; CC50 at 24 h [8]: 0.21 ± 0.13 µM; CC50 at 48 h [8]: 0.22 ± 0.17 µM; SI (CC50/IC50) ([9]; 12 h): 0.04; SI (CC50/IC50) ([9]; 24 h): 0.003; SI (CC50/IC50) ([9]; 48 h): 0.05; IC50 [10]: 9.63 ± 1.58 µM; IC50 [11]: 11.5 ± 1.36 µM; IC50 [12]: 1.51 ± 0.42 µM
2 | O=C(/C=C/c1ccccc1)/C=C/c1ccccc1 [DBA 1, (1E,4E)-1,5-diphenylpenta-1,4-dien-3-one] | > 100 | 76.8 ± 1.39 | 37.5 ± 1.01 | 14.6 ± 1.1 | 7.32 ± 0.41 | 5.74 ± 1.95 | 3.8 ± 0.24 | 3.29 ± 1 | 0.35 | 1.22 | 0.11 | 0.28 | 21.1 ± 2.51 | 11.7 ± 0.81 | 8.59 | 40.1 ± 1.25 | 16.6 ± 0.61 | 3.54 | 12.2 ± 1.15 | 2 ± 0.42 | reduction in the parasitic viability (Trichomonas vaginalis; after 24 h incubation): 98.8%; IC50 (Trichomonas vaginalis): 50 µM; MIC [13]: 100 µg/mL (≈ 427 µM); CC50 at 24 h [8]: 0.28 ± 0.04 µM; CC50 at 48 h [8]: 0.03 ± 0.02 µM; SI (CC50/IC50) ([9]; 12 h): 0.02; SI (CC50/IC50) ([9]; 24 h): 0.007; SI (CC50/IC50) ([9]; 48 h): 0.002; IC50 [10]: 34 ± 2.92 µM; IC50 [11]: 41.2 ± 2.25 µM; IC50 [12]: 4.67 ± 1.96 µM
3 | COc1ccc(/C=C/C(=O)/C=C/c2ccc(OC)cc2)cc1 [DBA 2, (1E,4E)-1,5-bis(4-methoxyphenyl)penta-1,4-dien-3-one] | > 100 | > 100 | > 100 | > 100 | 5.15 ± 0.13 | 4.3 ± 1.22 | 2.54 ± 1.86 | 0.9 ± 1.2 | 0.10 | 0.24 | 0.05 | 1.87 | 51.6 ± 4.9 | 0.48 ± 0.02 | 2.03 | 35.5 ± 0.5 | 31.4 ± 1.2 | 1.79 | 40.7 ± 1.07 | 3.03 ± 0.79 | IC50 ([1]; read-out: IC50 over the incubation times evaluated): > 100 µM; MIC [13]: 100 µg/mL (≈ 340 µM); CC50 at 24 h [8]: 0.33 ± 0.41 µM; CC50 at 48 h [8]: 0.02 ± 0.03 µM; IC50 [10]: 46.6 ± 0.48 µM; IC50 [11]: 29.8 ± 2.12 µM; IC50 [12]: 17.5 ± 1.06 µM
